Inhibition and fold change (FC) data for 3 compounds are collected here from ChEMBL document CHEMBL5653631, “A Potent and Selective ULK1 Inhibitor Suppresses Autophagy and Sensitizes Cancer Cells to Nutrient Stress” (iScience, 2018).

What is called inhibition is how much of the control response was suppressed.

For assay [1], the target named is Serine/threonine-protein kinase MRCK beta (Homo sapiens) (UniProt Q9Y5S2). Kind of assay: Inhibition of human recombinant MRCKb at 15 nM in presence of ATP by radiometric assay relative to control.
Sequence of Serine/threonine-protein kinase MRCK beta (Homo sapiens) (Q9Y5S2 whole entry): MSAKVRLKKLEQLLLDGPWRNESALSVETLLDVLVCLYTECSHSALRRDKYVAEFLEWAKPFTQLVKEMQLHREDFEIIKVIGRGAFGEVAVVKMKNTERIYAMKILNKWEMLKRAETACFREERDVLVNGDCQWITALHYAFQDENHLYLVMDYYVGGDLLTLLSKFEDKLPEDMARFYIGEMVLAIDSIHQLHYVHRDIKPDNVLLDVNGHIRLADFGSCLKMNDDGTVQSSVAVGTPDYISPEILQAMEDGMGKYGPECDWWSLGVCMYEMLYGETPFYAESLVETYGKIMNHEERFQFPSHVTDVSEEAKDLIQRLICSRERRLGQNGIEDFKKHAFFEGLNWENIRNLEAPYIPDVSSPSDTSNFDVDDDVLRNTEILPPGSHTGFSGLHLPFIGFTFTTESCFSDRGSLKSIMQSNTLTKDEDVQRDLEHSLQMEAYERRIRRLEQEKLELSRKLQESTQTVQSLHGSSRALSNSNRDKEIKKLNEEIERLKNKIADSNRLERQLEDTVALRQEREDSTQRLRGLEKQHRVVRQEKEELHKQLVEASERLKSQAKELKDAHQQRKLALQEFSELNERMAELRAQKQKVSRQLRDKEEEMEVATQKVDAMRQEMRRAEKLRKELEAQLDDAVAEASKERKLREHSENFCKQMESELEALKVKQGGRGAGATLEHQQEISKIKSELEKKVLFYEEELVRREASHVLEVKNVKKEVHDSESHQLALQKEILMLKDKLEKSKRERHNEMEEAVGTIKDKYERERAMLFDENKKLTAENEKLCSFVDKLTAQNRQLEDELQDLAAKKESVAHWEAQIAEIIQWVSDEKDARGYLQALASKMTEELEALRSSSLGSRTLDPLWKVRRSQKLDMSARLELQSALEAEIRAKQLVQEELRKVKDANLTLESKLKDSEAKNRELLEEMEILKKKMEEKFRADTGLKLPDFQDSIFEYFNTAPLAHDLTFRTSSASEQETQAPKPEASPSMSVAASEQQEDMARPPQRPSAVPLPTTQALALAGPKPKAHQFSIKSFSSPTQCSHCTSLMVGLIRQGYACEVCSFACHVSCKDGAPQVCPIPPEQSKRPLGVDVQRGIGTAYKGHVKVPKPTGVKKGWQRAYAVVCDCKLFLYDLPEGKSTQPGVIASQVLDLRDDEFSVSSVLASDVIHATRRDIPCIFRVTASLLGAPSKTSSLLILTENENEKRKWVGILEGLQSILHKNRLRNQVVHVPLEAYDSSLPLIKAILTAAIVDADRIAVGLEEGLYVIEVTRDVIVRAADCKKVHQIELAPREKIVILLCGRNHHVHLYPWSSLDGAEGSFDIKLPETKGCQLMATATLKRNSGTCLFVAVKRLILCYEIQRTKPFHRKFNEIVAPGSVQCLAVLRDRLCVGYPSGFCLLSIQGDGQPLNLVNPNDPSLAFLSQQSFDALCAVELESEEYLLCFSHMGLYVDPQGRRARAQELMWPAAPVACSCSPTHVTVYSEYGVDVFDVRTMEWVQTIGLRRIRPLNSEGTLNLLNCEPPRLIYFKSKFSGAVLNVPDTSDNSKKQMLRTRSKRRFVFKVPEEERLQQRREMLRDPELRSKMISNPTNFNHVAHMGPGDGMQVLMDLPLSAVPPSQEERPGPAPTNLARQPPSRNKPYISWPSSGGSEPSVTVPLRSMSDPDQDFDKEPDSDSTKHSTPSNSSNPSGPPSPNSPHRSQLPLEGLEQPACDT
The target in assay [2] is T1, Serine/threonine-protein kinase tousled-like 1 (Homo sapiens) (UniProt Q9UKI8).
T1 sequence (whole entry): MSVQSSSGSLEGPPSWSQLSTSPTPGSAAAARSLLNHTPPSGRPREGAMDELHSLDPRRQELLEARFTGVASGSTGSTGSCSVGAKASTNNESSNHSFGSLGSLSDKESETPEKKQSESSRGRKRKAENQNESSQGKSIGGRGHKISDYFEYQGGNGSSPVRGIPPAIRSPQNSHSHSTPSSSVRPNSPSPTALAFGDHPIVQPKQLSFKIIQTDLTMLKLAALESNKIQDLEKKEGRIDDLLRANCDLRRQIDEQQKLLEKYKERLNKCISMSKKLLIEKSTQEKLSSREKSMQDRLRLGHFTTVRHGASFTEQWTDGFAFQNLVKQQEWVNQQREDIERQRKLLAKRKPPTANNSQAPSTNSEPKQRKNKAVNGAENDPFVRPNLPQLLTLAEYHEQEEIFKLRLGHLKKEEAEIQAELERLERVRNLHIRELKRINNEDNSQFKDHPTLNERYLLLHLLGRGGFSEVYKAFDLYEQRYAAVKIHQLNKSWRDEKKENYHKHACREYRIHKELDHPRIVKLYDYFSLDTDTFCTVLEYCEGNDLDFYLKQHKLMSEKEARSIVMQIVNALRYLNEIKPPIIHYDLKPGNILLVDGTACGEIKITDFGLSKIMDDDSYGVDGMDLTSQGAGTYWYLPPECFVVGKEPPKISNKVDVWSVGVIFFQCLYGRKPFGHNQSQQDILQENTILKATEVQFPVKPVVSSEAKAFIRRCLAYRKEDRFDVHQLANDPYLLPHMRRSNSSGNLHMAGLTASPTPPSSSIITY
Put plainly: Inhibition of human recombinant TLK1 at 15 nM related to control ULK1.

Assay [3] addresses Tyrosine-protein kinase Lyn (Homo sapiens) (UniProt P07948). Put plainly: Inhibition of human recombinant LYN at 40 nM in presence of ATP by radiometric assay relative to control.
Assay [4] deals with T2, Activin receptor type-1 (Homo sapiens) (UniProt Q04771).
T2 sequence (whole entry): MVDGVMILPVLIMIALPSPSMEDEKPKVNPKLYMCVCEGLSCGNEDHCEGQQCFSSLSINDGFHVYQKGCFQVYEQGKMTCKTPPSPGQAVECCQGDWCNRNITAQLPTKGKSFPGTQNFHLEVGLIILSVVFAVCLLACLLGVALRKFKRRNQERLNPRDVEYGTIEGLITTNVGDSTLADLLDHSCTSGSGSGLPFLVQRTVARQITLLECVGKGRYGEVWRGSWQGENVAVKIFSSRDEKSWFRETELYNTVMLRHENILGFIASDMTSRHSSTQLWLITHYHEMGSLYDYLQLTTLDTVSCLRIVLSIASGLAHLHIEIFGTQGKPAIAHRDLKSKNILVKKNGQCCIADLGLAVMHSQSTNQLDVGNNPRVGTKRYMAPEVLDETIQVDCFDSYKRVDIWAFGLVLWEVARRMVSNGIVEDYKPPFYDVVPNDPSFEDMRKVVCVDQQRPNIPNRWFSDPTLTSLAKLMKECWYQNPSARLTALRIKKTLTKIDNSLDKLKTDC
Kind of assay: Inhibition of human recombinant ALK2 at 500 nM related to control ULK1. In short, it runs like this:
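Panel of 327 recombinant human kinases, each assayed in vitro by radiometric activity assay in duplicate at a single inhibitor concentration per compound, chosen with reference to its ULK1 inhibition. Activity remaining was expressed as percent of vehicle control, and percent inhibition was calculated as 100 minus percent activity remaining.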

Assay [5] concerns the target High affinity nerve growth factor receptor (Homo sapiens) (UniProt P04629). Kind of assay: Inhibition of human recombinant TRKA at 500 nM related to control ULK1.

Sequence of High affinity nerve growth factor receptor (Homo sapiens) (P04629 33-796 limits assumed): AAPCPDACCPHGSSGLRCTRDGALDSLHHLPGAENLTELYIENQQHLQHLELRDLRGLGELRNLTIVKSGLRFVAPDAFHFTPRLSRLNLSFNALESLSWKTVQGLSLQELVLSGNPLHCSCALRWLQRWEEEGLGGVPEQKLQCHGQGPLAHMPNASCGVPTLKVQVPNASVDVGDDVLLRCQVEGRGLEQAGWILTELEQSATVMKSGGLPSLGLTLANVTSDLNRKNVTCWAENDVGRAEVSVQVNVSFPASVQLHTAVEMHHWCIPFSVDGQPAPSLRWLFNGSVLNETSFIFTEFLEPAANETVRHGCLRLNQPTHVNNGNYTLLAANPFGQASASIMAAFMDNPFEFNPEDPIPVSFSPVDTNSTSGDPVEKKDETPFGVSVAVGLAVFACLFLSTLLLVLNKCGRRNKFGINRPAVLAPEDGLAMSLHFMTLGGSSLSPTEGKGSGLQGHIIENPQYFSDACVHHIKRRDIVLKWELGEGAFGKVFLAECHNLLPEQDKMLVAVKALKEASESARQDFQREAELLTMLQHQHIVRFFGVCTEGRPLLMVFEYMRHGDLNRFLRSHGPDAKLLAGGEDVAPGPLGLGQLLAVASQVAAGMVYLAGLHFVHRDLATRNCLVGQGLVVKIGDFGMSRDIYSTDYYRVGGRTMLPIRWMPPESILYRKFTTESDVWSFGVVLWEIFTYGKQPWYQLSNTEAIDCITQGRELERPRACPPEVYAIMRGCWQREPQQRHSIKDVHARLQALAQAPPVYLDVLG
Sequence of Tyrosine-protein kinase Lyn (Homo sapiens) (P07948 2-512 limits assumed): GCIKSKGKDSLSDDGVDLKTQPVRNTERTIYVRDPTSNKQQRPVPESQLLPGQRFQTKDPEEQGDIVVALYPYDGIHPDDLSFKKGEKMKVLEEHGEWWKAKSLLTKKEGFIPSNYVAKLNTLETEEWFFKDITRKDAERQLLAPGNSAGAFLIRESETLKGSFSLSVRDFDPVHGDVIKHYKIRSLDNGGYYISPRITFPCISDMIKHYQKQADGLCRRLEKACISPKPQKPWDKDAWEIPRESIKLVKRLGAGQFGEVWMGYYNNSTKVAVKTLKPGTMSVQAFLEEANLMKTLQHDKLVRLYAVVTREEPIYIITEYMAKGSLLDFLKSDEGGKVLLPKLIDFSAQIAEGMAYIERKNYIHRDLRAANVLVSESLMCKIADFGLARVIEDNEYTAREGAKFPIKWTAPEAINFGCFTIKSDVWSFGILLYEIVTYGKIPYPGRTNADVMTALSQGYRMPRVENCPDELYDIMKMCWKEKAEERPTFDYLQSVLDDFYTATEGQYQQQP

As for `CC(C)[C@H](NC(=O)c1cc(-c2cnn3cc(-c4ccc(OCCN5CCCCC5)cc4)cnc23)cs1)C(F)(F)F`, the inhibition in assay [1] came to 6%. Besides, in assay [2], the fold change (FC) was 0.
With `O=C(N[C@@H](C1CC1)C(F)(F)F)c1cc(-c2cnn3cc(-c4ccc(F)cc4)cnc23)cs1`, in assay [3], the inhibition stood at 18%.
Turning to `CNC(=O)c1ccccc1Oc1nc(Nc2cc(OC)c(OC)c(OC)c2)ncc1Br`, the figures for the fold change (FC) in assay [4] and in assay [5] were 0.62 and 0.7, respectively.
